Measurements from ChEMBL document CHEMBL4196128 (ACS Med Chem Lett, 2018).

Legend:
HT-29 = experiment: Antiproliferative activity against human HT-29 cells harboring BRAF V600E/D mutant measured after 4 days; type: functional, cell-based; conditions: HT-29, 96 h
Cytochrome P450 3A4 = Cytochrome P450 3A4 (Homo sapiens, UniProt P08684); experiment: Inhibition of CYP3A4 (unknown origin) co-incubated with substrate; type: ADME
hERG (KCNH2) [1] = target: T1, hERG (KCNH2) (Homo sapiens, UniProt Q12809); experiment: Inhibition of human ERG at 1.5 mg/ml by binding assay relative to control; design: dose or concentration left out as unconfirmed
T1 sequence (Q12809 whole entry): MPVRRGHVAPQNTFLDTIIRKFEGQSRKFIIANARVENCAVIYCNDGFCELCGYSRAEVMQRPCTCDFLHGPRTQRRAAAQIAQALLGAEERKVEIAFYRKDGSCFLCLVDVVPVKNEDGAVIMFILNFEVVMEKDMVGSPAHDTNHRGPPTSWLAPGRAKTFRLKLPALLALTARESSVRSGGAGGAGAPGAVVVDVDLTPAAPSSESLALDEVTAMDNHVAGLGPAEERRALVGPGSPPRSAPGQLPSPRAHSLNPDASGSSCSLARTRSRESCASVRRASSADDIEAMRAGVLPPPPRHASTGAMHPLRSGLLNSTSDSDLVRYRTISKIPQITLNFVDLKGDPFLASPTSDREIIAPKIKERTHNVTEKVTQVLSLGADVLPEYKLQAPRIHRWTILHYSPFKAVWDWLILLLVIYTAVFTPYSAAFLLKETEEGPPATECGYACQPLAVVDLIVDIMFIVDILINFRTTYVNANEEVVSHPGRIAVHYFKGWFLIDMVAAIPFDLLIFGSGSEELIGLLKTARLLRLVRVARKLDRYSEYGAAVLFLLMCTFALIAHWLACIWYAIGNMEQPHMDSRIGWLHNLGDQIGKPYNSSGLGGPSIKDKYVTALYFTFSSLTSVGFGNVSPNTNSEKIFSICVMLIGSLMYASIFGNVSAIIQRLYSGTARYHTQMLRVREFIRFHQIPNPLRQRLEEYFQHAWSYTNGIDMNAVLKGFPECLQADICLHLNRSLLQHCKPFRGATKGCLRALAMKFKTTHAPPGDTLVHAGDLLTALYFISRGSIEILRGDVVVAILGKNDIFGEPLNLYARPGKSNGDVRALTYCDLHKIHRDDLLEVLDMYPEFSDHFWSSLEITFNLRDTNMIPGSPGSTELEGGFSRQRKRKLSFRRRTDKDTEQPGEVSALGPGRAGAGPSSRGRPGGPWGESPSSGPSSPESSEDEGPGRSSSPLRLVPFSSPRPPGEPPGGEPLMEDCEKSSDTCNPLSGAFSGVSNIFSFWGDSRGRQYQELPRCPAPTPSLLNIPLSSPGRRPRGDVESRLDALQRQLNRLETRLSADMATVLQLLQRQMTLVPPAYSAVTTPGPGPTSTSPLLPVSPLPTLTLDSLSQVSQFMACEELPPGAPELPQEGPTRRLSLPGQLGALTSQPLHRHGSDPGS

hERG (KCNH2) [2] = target: T1, hERG (KCNH2); experiment: Inhibition of human ERG at 10 uM by IonWork assay relative to control
Cytochrome P450 2C8 [3] = target: T2, Cytochrome P450 2C8 (Homo sapiens, UniProt P10632); experiment: Inhibition of CYP2C8 (unknown origin) preincubated followed by substrate addition; type: ADME
T2 sequence (P10632 whole entry): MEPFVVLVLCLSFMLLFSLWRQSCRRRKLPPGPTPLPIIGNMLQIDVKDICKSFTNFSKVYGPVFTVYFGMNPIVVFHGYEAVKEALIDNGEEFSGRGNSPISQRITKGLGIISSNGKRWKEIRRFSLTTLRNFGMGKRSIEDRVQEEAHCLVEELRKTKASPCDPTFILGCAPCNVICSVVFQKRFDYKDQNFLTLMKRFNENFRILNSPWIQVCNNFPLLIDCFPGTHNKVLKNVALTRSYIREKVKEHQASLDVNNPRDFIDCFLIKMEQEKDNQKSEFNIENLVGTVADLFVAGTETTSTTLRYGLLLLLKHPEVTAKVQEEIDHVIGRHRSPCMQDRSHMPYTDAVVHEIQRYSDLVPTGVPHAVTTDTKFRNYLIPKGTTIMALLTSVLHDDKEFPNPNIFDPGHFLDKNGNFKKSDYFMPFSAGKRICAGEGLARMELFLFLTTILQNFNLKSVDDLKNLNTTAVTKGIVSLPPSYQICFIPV

Cytochrome P450 2C8 [4] = target: T2, Cytochrome P450 2C8; experiment: Inhibition of CYP2C8 (unknown origin) co-incubated with substrate; type: ADME
Caspase (Homo sapiens) = Caspase (Homo sapiens) (UniProt P49662+P55211+P42574+P51878+P55212+P55210+Q14790+P29466+P42575+Q92851+P31944+Q6UXS9); experiment: Activation of caspase (unknown origin); type: protein assay
hERG (KCNH2) [5] = target: T1, hERG (KCNH2); experiment: Inhibition of human ERG at 600 nM by voltage clamp method relative to control
[6] = Protein binding in monkey plasma at 10 uM; type: ADME, cell-free, Macaca mulatta; conditions: rhesus monkey, read-out: PPB
[7] = target: Mitogen-activated protein kinase; ERK1/ERK2 (Homo sapiens) (UniProt P27361+P28482); experiment: Inhibition of ERK1/2 in human A2058 cells assessed as reduction in RSK phosphorylation after 24 hrs by Western blot analysis; type: cell-based
Sequence of Mitogen-activated protein kinase; ERK1/ERK2 (Homo sapiens) (P27361 whole entry, looked up): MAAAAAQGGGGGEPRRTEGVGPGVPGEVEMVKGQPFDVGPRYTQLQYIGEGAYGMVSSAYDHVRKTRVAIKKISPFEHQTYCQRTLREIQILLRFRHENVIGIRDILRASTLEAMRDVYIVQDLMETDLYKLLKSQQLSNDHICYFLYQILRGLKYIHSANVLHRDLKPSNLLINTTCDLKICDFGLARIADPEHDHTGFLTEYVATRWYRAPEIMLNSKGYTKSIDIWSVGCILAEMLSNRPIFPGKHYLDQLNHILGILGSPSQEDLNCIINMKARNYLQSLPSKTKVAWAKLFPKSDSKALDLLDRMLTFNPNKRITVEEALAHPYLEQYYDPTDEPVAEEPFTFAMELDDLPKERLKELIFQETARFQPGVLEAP
Sequence of Mitogen-activated protein kinase; ERK1/ERK2 (Homo sapiens) (P28482 whole entry, looked up): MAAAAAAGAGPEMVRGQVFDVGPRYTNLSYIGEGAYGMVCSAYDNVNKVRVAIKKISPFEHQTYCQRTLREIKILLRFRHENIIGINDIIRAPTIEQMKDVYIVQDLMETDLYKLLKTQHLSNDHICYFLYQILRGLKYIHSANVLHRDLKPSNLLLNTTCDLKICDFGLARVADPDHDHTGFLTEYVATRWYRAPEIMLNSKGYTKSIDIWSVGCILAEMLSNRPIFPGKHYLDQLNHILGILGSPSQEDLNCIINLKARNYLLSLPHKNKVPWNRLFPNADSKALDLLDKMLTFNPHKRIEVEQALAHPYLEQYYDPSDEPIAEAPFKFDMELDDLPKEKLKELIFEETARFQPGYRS
Procedure, shortened: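 A2058 melanoma cells were treated across a compound dose range. pERK1/2 and pRSK levels were detected by Western blot analysis.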

Cavia porcellus [8] = experiment: Cardiotoxicity in telemetered guinea pig assessed as changes in QRS interval at 30 to 100 mg/kg; type: toxicity, organism-based; conditions: in vivo
Procedure, shortened: (§1)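 Telemetered guinea pigs were exposed at 30 and 100 mg/kg. Electrocardiographic PR, QRS and QT/QTc intervals were monitored for changes related to the test article, and exposure was referenced to total Cmax.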

Cavia porcellus [9] = experiment: Cardiotoxicity in telemetered guinea pig assessed as changes in QTc interval at 30 to 100 mg/kg; type: toxicity, organism-based; conditions: in vivo; procedure, shortened: as §1
[10] = Half life in CD1 mouse at 10 mg/kg, iv; type: ADME, organism-based; conditions: in vivo
Procedure, shortened: (§2)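 The compound was given intravenously as an aqueous solution in 20% hydroxypropyl-β-cyclodextrin. Animals were male CD1 mice (10 mg/kg, n = 30), Sprague–Dawley rats (3 mg/kg, n = 3), beagle dogs (3 mg/kg, n = 3) and cynomolgus monkeys (1 mg/kg, n = 3). Plasma concentration–time data gave mean AUC(0–∞), half-life, mean residence time, clearance and Vd,ss.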

[11] = Mean residence time in CD1 mouse at 10 mg/kg, iv; type: ADME, organism-based; conditions: in vivo
Procedure, shortened: (§3)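 Intravenous dosing in male CD1 mice (10 mg/kg, n = 30), Sprague–Dawley rats (3 mg/kg, n = 3), beagle dogs (3 mg/kg, n = 3) and cynomolgus monkeys (1 mg/kg, n = 3). Vehicle was aqueous 20% hydroxypropyl-β-cyclodextrin. Mean residence time and steady-state volume of distribution were taken from plasma concentration–time profiles as mean parameters.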

[12] = Volume of distribution at steady state in CD1 mouse at 10 mg/kg, iv; type: ADME, organism-based; conditions: in vivo, read-out: Vdss; procedure, shortened: as §3
[13] = Volume of distribution at steady state in Sprague-Dawley rat at 3 mg/kg, iv; type: ADME, organism-based; conditions: in vivo, read-out: Vdss; procedure, shortened: as §3
[14] = Clearance in Beagle dog at 3 mg/kg, iv; type: ADME, organism-based, Canis lupus familiaris; conditions: in vivo; procedure, shortened: as §2
[15] = Tmax in CD1 mouse at 30 mg/kg, po; type: ADME, organism-based; conditions: in vivo
Procedure, shortened: (§4)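 Oral dosing in male CD1 mice (30 mg/kg, n = 27), Sprague–Dawley rats (10 mg/kg, n = 3), beagle dogs (30 mg/kg, n = 3) and cynomolgus monkeys (10 mg/kg, n = 3). Mean Tmax was read from plasma concentration–time data. Bioavailability was derived from oral AUC(0–∞) compared with intravenous AUC.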

Mus musculus = experiment: Oral bioavailability in CD1 mouse at 30 mg/kg; type: ADME, organism-based; conditions: in vivo; procedure, shortened: as §4
[16] = Oral bioavailability in Beagle dog at 30 mg/kg; type: ADME, organism-based, Canis lupus familiaris; conditions: in vivo; procedure, shortened: as §4
COLO 205 [17] = experiment: Antitumor activity against human COLO205 cells xenografted in nude mouse assessed as tumor growth inhibition at 20 mg/kg, po bid measured after 28 days relative to control; type: functional; conditions: COLO 205, po, 672 h, read-out: TGI
Procedure, shortened: (§5)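 Female nude mice carrying Colo-205 human colon tumor xenografts were randomized to oral dosing twice daily at 20, 40 or 60 mg/kg, or to vehicle. After 28 days of treatment, tumor growth inhibition or tumor regression was assessed relative to vehicle control, with P-value testing.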

COLO 205 [18] = experiment: Antitumor activity against human COLO205 cells xenografted in nude mouse assessed as tumor growth inhibition at 40 mg/kg, po bid measured after 28 days relative to control; type: functional; conditions: COLO 205, po, 672 h, read-out: TGI; procedure, shortened: as §5
COLO 205 [19] = experiment: Antitumor activity against human COLO205 cells xenografted in nude mouse assessed as tumor regression at 60 mg/kg, po bid measured after 28 days relative to control; type: functional; procedure, shortened: as §5
[20] = Tmax in monkey at 10 mg/kg, po; conditions: cynomolgus monkey, in vivo
[21] = Clearance in monkey at 1 mg/kg, iv; conditions: cynomolgus monkey, in vivo
[22] = Oral bioavailability in monkey at 10 mg/kg; conditions: cynomolgus monkey, in vivo

Sequence of Cytochrome P450 3A4 (P08684 whole entry): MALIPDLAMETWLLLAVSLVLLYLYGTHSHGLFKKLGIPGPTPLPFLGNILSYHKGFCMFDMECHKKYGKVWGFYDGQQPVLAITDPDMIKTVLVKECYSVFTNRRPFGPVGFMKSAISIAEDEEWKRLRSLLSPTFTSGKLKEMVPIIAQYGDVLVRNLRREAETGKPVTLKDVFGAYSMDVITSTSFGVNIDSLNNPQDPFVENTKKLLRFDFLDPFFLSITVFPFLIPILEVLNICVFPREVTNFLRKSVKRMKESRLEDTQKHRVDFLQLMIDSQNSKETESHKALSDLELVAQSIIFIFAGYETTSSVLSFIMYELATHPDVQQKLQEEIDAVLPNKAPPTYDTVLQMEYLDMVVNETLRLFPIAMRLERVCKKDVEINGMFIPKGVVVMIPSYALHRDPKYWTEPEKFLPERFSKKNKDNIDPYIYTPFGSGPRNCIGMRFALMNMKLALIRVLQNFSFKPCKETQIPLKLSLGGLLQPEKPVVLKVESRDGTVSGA

IC50 (HT-29): 0.051 µM | IC50 (Cytochrome P450 3A4): > 5 µM | IC50 (Cytochrome P450 2C8 [3]): 3.5 µM | IC50 (Cytochrome P450 2C8 [4]): > 5 µM | Activity (Caspase (Homo sapiens)): 185 nM | fraction unbound at 10 µM [6]: < 0.01 | inhibition [7]: Dose-dependent effect | half-life [10]: 1.8 h | MRT [11]: 1.5 h | Vd [12]: 3.3 L/kg | Vd [13]: 0.1 L/kg | clearance [14]: 3.9 mL/min/kg | Tmax [15]: 1 h | F (Mus musculus): 80% | bioavailability [16]: 23% | Tmax [20]: 1.4 h | clearance [21]: 17.9 mL/min/kg | bioavailability [22]: 2%
SMILES: CS[C@@]1(C(=O)Nc2ccc3[nH]nc(-c4ccc(OC(C)C)nc4)c3c2)CCN(CC(=O)N2CC=C(c3ccc(-c4ncn(C)n4)cc3)CC2)C1 [MK-8353]
inhibition (hERG (KCNH2) [1]): -3.5% | inhibition at 10 µM (hERG (KCNH2) [2]): -0.2% | inhibition at 0.6 µM (hERG (KCNH2) [5]): 16% | Activity (Cavia porcellus [8]): Non-Toxic | Activity (Cavia porcellus [9]): Non-Toxic | inhibition in vivo at 20 mg/kg (COLO 205 [17]): 37% | inhibition in vivo at 40 mg/kg (COLO 205 [18]): 88% | Activity (COLO 205 [19]): 40%
